The source made the active and inactive calls. The rule behind the calls is not given here.
Legend:
[1] = biological target: T1, C-C chemokine receptor type 2 (Homo sapiens, UniProt P41597); assay: Displacement of [3H]-CCR2-RA-[R] from human CCR2 expressed in human U2OS cells incubated for 2 hrs by scintillation spectrometric method; type: cell-based
Target sequence in this assay (P41597 whole entry): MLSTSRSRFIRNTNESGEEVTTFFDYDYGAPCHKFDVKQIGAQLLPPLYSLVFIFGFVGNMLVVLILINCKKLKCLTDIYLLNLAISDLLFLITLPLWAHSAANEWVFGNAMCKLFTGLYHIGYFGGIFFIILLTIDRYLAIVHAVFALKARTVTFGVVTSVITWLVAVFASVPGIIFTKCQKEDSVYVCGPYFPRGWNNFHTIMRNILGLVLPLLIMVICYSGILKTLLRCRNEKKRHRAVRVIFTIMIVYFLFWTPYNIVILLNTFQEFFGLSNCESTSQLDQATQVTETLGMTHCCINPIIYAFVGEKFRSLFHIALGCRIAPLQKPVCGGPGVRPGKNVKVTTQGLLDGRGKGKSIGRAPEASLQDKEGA

[2] = biological target: T2, C-C chemokine receptor type 5 (Homo sapiens, UniProt P51681); assay: Antagonist activity at human TEV cleavage site-linked CCR5 expressed in human U2OS cells harboring beta-lactamase reporter gene assessed as inhibition of CCL3-induced beta-arrestin recruitment at 1 uM incubated for 30 mins followed by CCL3 stimulation and measured after 16 hrs by Tango assay relative to control; type: cell-based
Target sequence in this assay (P51681 whole entry, looked up): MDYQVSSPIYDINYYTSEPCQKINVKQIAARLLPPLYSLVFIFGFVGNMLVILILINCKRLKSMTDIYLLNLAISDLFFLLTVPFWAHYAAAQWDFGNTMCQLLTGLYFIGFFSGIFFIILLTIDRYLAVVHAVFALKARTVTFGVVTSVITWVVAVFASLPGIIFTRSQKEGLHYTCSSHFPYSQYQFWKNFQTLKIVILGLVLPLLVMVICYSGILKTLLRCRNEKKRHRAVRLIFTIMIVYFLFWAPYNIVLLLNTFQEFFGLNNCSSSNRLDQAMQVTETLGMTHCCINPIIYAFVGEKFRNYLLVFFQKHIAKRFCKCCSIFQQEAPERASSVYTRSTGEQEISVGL

[3] = biological target: T1, C-C chemokine receptor type 2; assay: Antagonist activity at CCR2b in human THP1 cells assessed as inhibition of human MCP1 induced calcium flux by fluo-4 dye based fluorescence assay; type: functional, cell-based
Target sequence in this assay (P41597 whole entry): as the sequence (P41597 whole entry) above

[4] = biological target: T2, C-C chemokine receptor type 5; assay: Antagonist activity at human TEV cleavage site-linked CCR5 expressed in human U2OS cells harboring beta-lactamase reporter gene assessed as inhibition of CCL3-induced beta-arrestin recruitment incubated for 30 mins followed by CCL3 stimulation and measured after 16 hrs by Tango assay; type: cell-based
Target sequence in this assay (P51681 whole entry): as the sequence (P51681 whole entry, looked up) above

[5] = biological target: T1, C-C chemokine receptor type 2; assay: Antagonist activity at human TEV cleavage site-linked CCR2b expressed in human U2OS cells harboring beta-lactamase reporter gene assessed as inhibition of CCL2-induced beta-arrestin recruitment incubated for 30 mins followed by CCL2 stimulation and measured after 16 hrs by Tango assay; type: cell-based
Method in brief: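 Tango CCR2b-bla U2OS cells: 10 000 cells/well in FreeStyle medium, 30 min preincubation at room temperature with increasing antagonist concentrations (DMSO ≤0.5%), then 16 h with CCL2 at EC80 (5 nM), 37 °C, 5% CO2. LiveBLAzer-FRET B/G substrate 2 h at room temperature; 460/535 nm emission ratio at 400 nm excitation. IC50 by nonlinear regression.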
Target sequence in this assay (P41597 whole entry): as the sequence (P41597 whole entry) above

Homo sapiens = organism: Homo sapiens; assay: Selectivity ratio of IC50 for human TEV cleavage site-linked CCR5 expressed in human U2OS cells to IC50 for human TEV cleavage site-linked CCR2b expressed in human U2OS cells; type: cell-based
[6] = biological target: T1, C-C chemokine receptor type 2; assay: Non-competitive insurmountable antagonist activity at human CCR2 expressed in human U2OS cell membranes assessed as Emax for CCL2-stimulated [35S]GTPgammaS binding at 10 nM preincubated for 30 mins followed by [35S]GTPgammaS addition and measured after 90 mins (reference value: 107 +/- 2%); type: functional
Target sequence in this assay (P41597 whole entry, looked up): as the sequence (P41597 whole entry) above

[7] = biological target: T1, C-C chemokine receptor type 2; assay: Non-competitive insurmountable antagonist activity at human CCR2 expressed in human U2OS cell membranes assessed as Emax for CCL2-stimulated [35S]GTPgammaS binding at 1 nM preincubated for 30 mins followed by [35S]GTPgammaS addition and measured after 90 mins (reference value: 107 +/- 2%); type: functional
Target sequence in this assay (P41597 whole entry, looked up): as the sequence (P41597 whole entry) above

[8] = biological target: T1, C-C chemokine receptor type 2; assay: Non-competitive insurmountable antagonist activity at human CCR2 expressed in human U2OS cell membranes assessed as Emax for CCL2-stimulated [35S]GTPgammaS binding at 3 nM preincubated for 30 mins followed by [35S]GTPgammaS addition and measured after 90 mins (reference value: 107 +/- 2%); type: functional
Target sequence in this assay (P41597 whole entry, looked up): as the sequence (P41597 whole entry) above

[9] = biological target: T2, C-C chemokine receptor type 5; assay: Non-competitive insurmountable antagonist activity at human CCR5 expressed in human U2OS cell membranes assessed as Emax for CCL3-stimulated [35S]GTPgammaS binding at 100 nM preincubated for 30 mins followed by [35S]GTPgammaS addition and measured after 90 mins (reference value: 108 +/- 2%); type: functional
Target sequence in this assay (P51681 whole entry, looked up): as the sequence (P51681 whole entry, looked up) above

[10] = biological target: T2, C-C chemokine receptor type 5; assay: Non-competitive insurmountable antagonist activity at human CCR5 expressed in human U2OS cell membranes assessed as Emax for CCL3-stimulated [35S]GTPgammaS binding at 300 nM preincubated for 30 mins followed by [35S]GTPgammaS addition and measured after 90 mins (reference value: 108 +/- 2%); type: functional
Target sequence in this assay (P51681 whole entry, looked up): as above

[11] = biological target: T2, C-C chemokine receptor type 5; assay: Non-competitive insurmountable antagonist activity at human CCR5 expressed in human U2OS cell membranes assessed as Emax for CCL3-stimulated [35S]GTPgammaS binding at 30 nM preincubated for 30 mins followed by [35S]GTPgammaS addition and measured after 90 mins (reference value: 108 +/- 2%); type: functional
Target sequence in this assay (P51681 whole entry, looked up): as above

[12] = biological target: T1, C-C chemokine receptor type 2; assay: Inverse agonist activity at human CCR2 assessed as reduction in [35S]GTPgammaS binding at 1 uM relative to control; type: functional; parameters: scale not given: the % may be the effect or the level left
Target sequence in this assay (P41597 whole entry, looked up): as the sequence (P41597 whole entry) above

[13] = biological target: T1, C-C chemokine receptor type 2; assay: Non-competitive insurmountable antagonist activity at human CCR2 expressed in human U2OS cell membranes assessed as Emax for CCL2-stimulated [35S]GTPgammaS binding at 30 nM preincubated for 30 mins followed by [35S]GTPgammaS addition and measured after 90 mins (reference value: 107 +/- 2%); type: functional
Target sequence in this assay (P41597 whole entry, looked up): as the sequence (P41597 whole entry) above

[14] = biological target: T1, C-C chemokine receptor type 2; assay: Non-competitive insurmountable antagonist activity at human CCR2 expressed in human U2OS cell membranes assessed as Emax for CCL2-stimulated [35S]GTPgammaS binding at 100 nM preincubated for 30 mins followed by [35S]GTPgammaS addition and measured after 90 mins (reference value: 107 +/- 2%); type: functional
Target sequence in this assay (P41597 whole entry, looked up): as the sequence (P41597 whole entry) above

[15] = biological target: T2, C-C chemokine receptor type 5; assay: Non-competitive insurmountable antagonist activity at human CCR5 expressed in human U2OS cell membranes assessed as Emax for CCL3-stimulated [35S]GTPgammaS binding at 1000 nM preincubated for 30 mins followed by [35S]GTPgammaS addition and measured after 90 mins (reference value: 108 +/- 2%); type: functional
Target sequence in this assay (P51681 whole entry, looked up): as the sequence (P51681 whole entry, looked up) above

| SMILES | Ki ([1]; read-out: Ki) [nM] | inhibition [2] | also measured |
| --- | --- | --- | --- |
| COc1ccccc1Cc1c(C2CC2)[nH]c2nc(N)nn2c1=O | 105 |  |  |
| CCC(CC)Cc1[nH]c2nc(N)nn2c(=O)c1Cc1cccc(Cl)c1 | 6.4 | 29% |  |
| Nc1nc2[nH]c(C3CC3)c(Cc3cccc(Cl)c3)c(=O)n2n1 | 1.3 | > 70% | IC50 [3]: 16 to 20 nM; IC50 ([4]; read-out: pIC50 (converted)): 575 nM; IC50 [5]: 10 nM |
| CCCCCCCc1[nH]c2nc(N)nn2c(=O)c1Cc1cccc(Cl)c1 | 178 |  | Ki ([1]; read-out: pKi (converted)): 174 nM |
| CC(C)c1[nH]c2nc(N)nn2c(=O)c1Cc1ccc(Cl)c(Br)c1 | 0.4 | > 70% | IC50 ([4]; read-out: pIC50 (converted)): 112 nM; IC50 [5]: 4 nM; Ratio IC50 (Homo sapiens): 29; Emax [6]: 33%; Emax [7]: 72%; Emax [8]: 51%; Emax [9]: 58%; Emax [10]: 35%; Emax [11]: 81%; Activity [12]: 7 to 8% |
| Nc1nc2[nH]c(C3CC3)c(Cc3cccc(Br)c3)c(=O)n2n1 | 0.9 | 60% | Ki ([1]; read-out: pKi (converted)): 0.832 nM |
| COc1ccc(Cc2c(C3CC3)[nH]c3nc(N)nn3c2=O)cc1 | 20.9 |  |  |
| Nc1nc2[nH]c(C3CCCC3)c(Cc3cccc(Cl)c3)c(=O)n2n1 | 1.6 | > 70% | IC50 ([4]; read-out: pIC50 (converted)): 372 nM |
| Cc1[nH]c2nc(N)nn2c(=O)c1Cc1cccc(Cl)c1 | 17.2 |  | Ki ([1]; read-out: pKi (converted)): 16.6 nM |
| Nc1nc2[nH]c(C3CC3)c(Cc3ccc(Br)cc3)c(=O)n2n1 | 1.5 | 14% |  |
| CC[C@@H](c1ccc(F)c(F)c1)n1c(C(=O)OC)c(-c2ccno2)[nH]c1=S |  | < 50% |  |
| CC(=O)C1=C(O)C(=O)N(c2ccc(Cl)cc2F)[C@@H]1C1CCCCC1 |  | < 50% | IC50 ([4]; read-out: IC50): 703 nM |
| CCCCCCc1[nH]c2nc(N)nn2c(=O)c1Cc1cccc(Cl)c1 | 22 |  |  |
| Cc1ccccc1Cc1c(C2CC2)[nH]c2nc(N)nn2c1=O | 15.7 | 28% |  |
| Nc1nc2[nH]c(-c3ccccc3)c(Cc3cccc(Cl)c3)c(=O)n2n1 | 26.7 |  |  |
| CC(C)c1[nH]c2nc(N)nn2c(=O)c1Cc1cc(Cl)cc(Cl)c1 | 2.2 | > 70% | IC50 ([4]; read-out: pIC50 (converted)): 324 nM |
| Nc1nc2[nH]c(C3CC3)c(Cc3ccc(F)cc3)c(=O)n2n1 | 4.1 | 31% |  |
| CC(C)c1[nH]c2nc(N)nn2c(=O)c1Cc1ccc(Cl)c(Cl)c1 | 0.6 | > 70% | IC50 ([4]; read-out: pIC50 (converted)): 123 nM |
| Cc1ccc(-c2ccc3c(c2)C=C(C(=O)Nc2ccc(C[N+](C)(C)C4CCOCC4)cc2)CCC3)cc1 |  | Active | IC50 ([4]; read-out: IC50): 6 nM |
| Nc1nc2[nH]c(C3CC3)c(Cc3ccc(Cl)c(Cl)c3)c(=O)n2n1 | 0.4 | > 70% | IC50 ([4]; read-out: pIC50 (converted)): 214 nM |
| CCc1[nH]c2nc(N)nn2c(=O)c1Cc1cccc(Cl)c1 | 4 | 29% |  |

| SMILES | Ki ([1]; read-out: Ki) [nM] | inhibition [2] | also measured |
| --- | --- | --- | --- |
| CC(C)c1[nH]c2nc(N)nn2c(=O)c1Cc1cc(Cl)ccc1Cl | 22.5 | 20% |  |
| Nc1nc2[nH]c(C3CC3)c(Cc3cccc(F)c3)c(=O)n2n1 | 3.4 | 43% |  |
| CC(C)c1[nH]c2nc(N)nn2c(=O)c1Cc1cccc(Cl)c1Cl | 1.6 | > 70% | IC50 ([4]; read-out: pIC50 (converted)): 81.3 nM; IC50 [5]: 21 nM; Ratio IC50 (Homo sapiens): 4; Emax [6]: 91%; Emax [13]: 75%; Emax [14]: 50%; Emax [9]: 79%; Emax [10]: 56%; Emax [15]: 25%; Activity [12]: 7 to 8% |
| CCCCCc1[nH]c2nc(N)nn2c(=O)c1Cc1cccc(Cl)c1 | 7.2 | 38% |  |
| Nc1nc2[nH]c(C3CC3)c(Cc3ccccc3Cl)c(=O)n2n1 | 14.5 | 27% |  |
| COc1cccc(Cc2c(C3CC3)[nH]c3nc(N)nn3c2=O)c1 | 13 |  |  |
| O=C(O)c1ccccc1Oc1ccc(Cl)cc1NS(=O)(=O)c1ccc(Cl)c(Cl)c1 |  | < 50% |  |
| CCCc1[nH]c2nc(N)nn2c(=O)c1Cc1cccc(Cl)c1 | 3.6 | 64% | Ki ([1]; read-out: pKi (converted)): 3.47 nM |
| Cc1ccc(Cc2c(C3CC3)[nH]c3nc(N)nn3c2=O)cc1 | 3.5 |  |  |
| Cc1nc2[nH]c(C3CC3)c(Cc3cccc(Cl)c3)c(=O)n2n1 | 3.5 | 35% |  |
| Nc1nc2[nH]c(C3CC3)c(Cc3cccc(C(F)(F)F)c3)c(=O)n2n1 | 5.9 | 36% | Ki ([1]; read-out: pKi (converted)): 5.5 nM |
| Nc1nc2[nH]c(CCc3ccccc3)c(Cc3cccc(Cl)c3)c(=O)n2n1 | 52.3 |  | Ki ([1]; read-out: pKi (converted)): 51.3 nM |
| Cc1ccc(-c2[nH]c3nc(N)nn3c(=O)c2Cc2cccc(Cl)c2)cc1 | 159 |  | Ki ([1]; read-out: pKi (converted)): 155 nM |
| Nc1nc2[nH]c(C3CC3)c(Cc3ccc(Cl)cc3)c(=O)n2n1 | 1.8 | 31% |  |
| O=c1c(Cc2cccc(Cl)c2)c(C2CC2)[nH]c2ncnn12 | 1.7 | 60% |  |
| Cc1cccc(Cc2c(C3CC3)[nH]c3nc(N)nn3c2=O)c1 | 2.5 | 62% |  |
| Nc1nc2[nH]c(C3CC3)c(Cc3ccccc3)c(=O)n2n1 | 5.9 | 35% | Ki ([1]; read-out: pKi (converted)): 5.37 nM |
| CCCCc1[nH]c2nc(N)nn2c(=O)c1Cc1cccc(Cl)c1 | 2.3 | > 70% | IC50 ([4]; read-out: pIC50 (converted)): 513 nM |
| Nc1nc2[nH]c(C3CC3)c(Cc3cccc(I)c3)c(=O)n2n1 | 0.9 | 66% |  |
| CC(C)c1[nH]c2nc(N)nn2c(=O)c1Cc1cccc(Cl)c1 | 1.9 | > 70% | IC50 ([4]; read-out: pIC50 (converted)): 275 nM |
| CC(C)c1[nH]c2nc(N)nn2c(=O)c1Cc1cc(Br)cc(Br)c1 | 2.1 | 64% |  |
